Activity calls are given as the source filed them. No cut-off for these calls is given here.
Tests used:
Mus musculus [1] = assay: Antiinflammatory activity in po dosed mouse assessed as inhibition of LPS-induced TNFalpha production administered 30 mins before LPS challenge measured after 1 hr by ELISA; format: functional; settings: read-out: ID50 (the source's name)
How it was run: (§1)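 Groups of five mice were used. ID50 came from a least-squares linear regression of % inhibition against log dose, with 95% confidence intervals by Fieller's theorem.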

Blood [2] = assay: Antiinflammatory activity in human whole blood assessed as inhibition of LPS-induced TNFalpha production after 6 hrs by immunoassay; format: functional, tissue-based
How it was run: (§2)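 Values are the mean and SD of three to four determinations. IC50 came from a least-squares linear regression of % inhibition against log concentration, with 95% confidence intervals by Fieller's theorem.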

Blood [3] = assay: Antiinflammatory activity in human whole blood assessed as inhibition of LPS-induced TNFalpha production at 1 uM after 6 hrs by immunoassay; format: functional
Mus musculus [4] = organism: Mus musculus; assay: Antiarthritic activity in DBA/1 mouse assessed as inhibition of anti-collagen antibody-induced arthritis after 3 weeks; format: functional; settings: DBA/1, 504 h, read-out: ID50 (the source's name); how it was run: as §1
Blood [5] = assay: Antiinflammatory activity in human whole blood assessed as inhibition of LPS-induced IL1-beta production after 6 hrs by immunoassay; format: functional, tissue-based; how it was run: as §2
Rattus norvegicus [6] = assay: Antiarthritic activity in po dosed heat-killed mycobacterium tuberculosis-induced rat arthritis model assessed as decrease in paw volume administered BID for 7 days measured 24 hrs post last dose by plethysmometry; format: functional; settings: read-out: ID50 (the source's name)
How it was run: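 Adjuvant arthritis was established by day 18, and rats with injected-foot volume ≥2.75 mL were grouped to equal means. Test agents in 0.5% CMC were given orally at 5 mL/kg twice daily on days 18–24. Feet were measured by plethysmometer on days 18, 20, 23 and 25. The swelled-foot ratio (day 25/day 18, corrected by normal animals) gave % inhibition versus controls. n=5.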

Rattus norvegicus [7] = assay: Analgesic activity in po dosed heat-killed mycobacterium tuberculosis-induced rat arthritis model assessed as decrease in squeaking behavior after 72 hrs […]; format: functional; settings: read-out: ID50 (the source's name)
Blood [8] = assay: Antiinflammatory activity in human whole blood assessed as inhibition of LPS-induced IL-8 production after 6 hrs by immunoassay; format: functional, tissue-based; how it was run: as §2
[9] = target: T1, Mitogen-activated protein kinase 13 (Homo sapiens) (UniProt O15264); assay: Inhibition of p38delta at 10 uM
T1 sequence (whole entry): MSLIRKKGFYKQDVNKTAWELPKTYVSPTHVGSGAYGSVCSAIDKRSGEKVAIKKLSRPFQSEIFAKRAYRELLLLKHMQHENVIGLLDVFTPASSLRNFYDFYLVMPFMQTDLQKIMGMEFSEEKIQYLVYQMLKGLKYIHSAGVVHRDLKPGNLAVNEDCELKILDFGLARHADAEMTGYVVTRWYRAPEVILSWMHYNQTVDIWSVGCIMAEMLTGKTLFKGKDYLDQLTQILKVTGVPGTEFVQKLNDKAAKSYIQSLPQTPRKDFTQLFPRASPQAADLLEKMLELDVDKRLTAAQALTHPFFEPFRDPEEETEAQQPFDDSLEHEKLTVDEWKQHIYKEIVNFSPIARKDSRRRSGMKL

[10] = target: T2, Mitogen-activated protein kinase 13 (Homo sapiens, UniProt O15264); assay: Inhibition of p38delta
T2 sequence (O15264 whole entry): T1 sequence (whole entry)
How it was run: (§3)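 Kinase inhibition IC50 was the mean and SD of three to four determinations. It was derived by least-squares linear regression of % inhibition against log concentration, with 95% confidence intervals by Fieller's theorem.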

Mus musculus [11] = assay: Antiinflammatory activity in po dosed mouse assessed as inhibition of LPS-induced IL-6 production; format: functional; settings: read-out: ID50 (the source's name); how it was run: as §1
Mus musculus [12] = assay: Antiinflammatory activity in po dosed mouse assessed as inhibition of LPS-induced IL1-beta production administered 2 hrs after LPS challenge; format: functional; settings: read-out: ID50 (the source's name); how it was run: as §1
[13] = target: T3, Mitogen-activated protein kinase 12 (Homo sapiens, UniProt P53778); assay: Inhibition of p38-gamma; how it was run: as §3
T3 sequence (P53778 whole entry): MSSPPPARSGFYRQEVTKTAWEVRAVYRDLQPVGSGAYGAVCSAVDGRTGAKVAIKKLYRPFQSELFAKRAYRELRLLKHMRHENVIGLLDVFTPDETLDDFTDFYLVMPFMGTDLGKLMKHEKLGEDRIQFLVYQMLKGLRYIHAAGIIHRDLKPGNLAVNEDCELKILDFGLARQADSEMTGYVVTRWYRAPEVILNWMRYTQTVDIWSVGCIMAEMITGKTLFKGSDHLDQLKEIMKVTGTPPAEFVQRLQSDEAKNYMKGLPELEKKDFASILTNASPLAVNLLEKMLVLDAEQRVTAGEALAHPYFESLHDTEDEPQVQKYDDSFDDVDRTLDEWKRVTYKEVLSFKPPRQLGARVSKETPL

Blood [14] = assay: Antiinflammatory activity in human whole blood assessed as inhibition of LPS-induced IL-6 production after 6 hrs by immunoassay; format: functional, tissue-based; how it was run: as §2
[15] = target: Mitogen-activated protein kinase 14 (Homo sapiens, UniProt Q16539); assay: Inhibition of p38alpha; how it was run: as §3
Mitogen-activated protein kinase 14, sequence (Q16539 whole entry): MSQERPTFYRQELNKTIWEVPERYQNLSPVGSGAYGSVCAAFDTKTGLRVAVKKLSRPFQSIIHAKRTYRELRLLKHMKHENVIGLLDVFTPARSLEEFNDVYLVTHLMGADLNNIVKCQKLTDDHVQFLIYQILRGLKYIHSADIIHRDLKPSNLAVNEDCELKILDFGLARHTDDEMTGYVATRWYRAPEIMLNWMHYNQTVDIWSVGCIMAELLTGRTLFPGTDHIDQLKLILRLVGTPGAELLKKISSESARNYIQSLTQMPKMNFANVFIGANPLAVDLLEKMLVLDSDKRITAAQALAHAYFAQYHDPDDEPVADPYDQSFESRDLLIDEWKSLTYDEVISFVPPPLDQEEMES

[16] = target: Mitogen-activated protein kinase 11 (Homo sapiens, UniProt Q15759); assay: Inhibition of p38beta; how it was run: as §3
Mitogen-activated protein kinase 11, sequence (Q15759 whole entry): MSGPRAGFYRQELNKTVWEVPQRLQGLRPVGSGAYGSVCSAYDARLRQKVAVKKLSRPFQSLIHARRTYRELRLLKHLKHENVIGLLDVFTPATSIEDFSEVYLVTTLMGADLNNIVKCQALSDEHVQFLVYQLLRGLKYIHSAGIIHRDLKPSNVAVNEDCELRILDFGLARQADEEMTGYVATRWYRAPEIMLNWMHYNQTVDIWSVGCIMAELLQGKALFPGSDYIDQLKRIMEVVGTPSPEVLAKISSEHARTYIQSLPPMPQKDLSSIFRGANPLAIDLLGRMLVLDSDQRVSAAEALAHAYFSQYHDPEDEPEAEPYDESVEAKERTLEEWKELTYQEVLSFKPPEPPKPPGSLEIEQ

[17] = target: T4, Mitogen-activated protein kinase 12 (Homo sapiens) (UniProt P53778); assay: Inhibition of p38-gamma at 10 uM
T4 sequence (whole entry): T3 sequence (P53778 whole entry)

Mus musculus [18] = organism: Mus musculus; assay: Antiarthritic activity in DBA/1 mouse assessed as inhibition of collagen-induced arthritis; format: functional; settings: read-out: ID50 (the source's name); how it was run: as §1
Rattus norvegicus [19] = assay: Antiarthritic activity in po dosed heat-killed mycobacterium tuberculosis-induced rat arthritis model assessed as decrease in paw volume administered QD for 20 days measured on day 21 by plethysmometry; format: functional; settings: read-out: ID50 (the source's name)

Fc1ccc(-c2[nH]cc(C3=CC4CCCN4CC3)c2-c2ccncc2)cc1 (stereo not drawn)
ED50 (Mus musculus [1]): 1.09 mg/kg
IC50 (Blood [2]): 42 nM

Fc1ccc(-c2[nH]cc(C3=CCN4CCCC4C3)c2-c2ccncc2)cc1 (stereo not drawn)
ED50 (Mus musculus [1]): 2.85 mg/kg
IC50 (Blood [2]): 600 nM

Fc1ccc(-c2[nH]cc(C3=C[C@H]4CCCN4CC3)c2-c2ccncc2)cc1
ED50 (Mus musculus [1]): 6.59 mg/kg
inhibition at 1 µM (Blood [3]): 49%

Fc1ccc(-c2[nH]cc(C3=CCN4CCCCC4C3)c2-c2ccncc2)cc1 (stereo not drawn)
ED50 (Mus musculus [1]): 3.55 mg/kg
IC50 (Blood [2]): 810 nM

Fc1ccc(-c2[nH]cc(C3=C[C@@H]4CCCN4CC3)c2-c2ccncc2)cc1
ED50 (Mus musculus [4]): 2.22 mg/kg
IC50 (Blood [5]): 20 nM
ED50 (Rattus norvegicus [6]): 4.9 mg/kg
ED50 (Rattus norvegicus [7]): 2.9 mg/kg
IC50 (Blood [8]): 16 nM
inhibition [9]: inactive
ED50 (Mus musculus [1]): 0.93 mg/kg
IC50 [10]: > 10000 nM
ED50 (Mus musculus [11]): 0.11 mg/kg
ED50 (Mus musculus [12]): 8.63 mg/kg
IC50 [13]: > 10000 nM
IC50 (Blood [14]): 880 nM
IC50 [15]: 34 nM
IC50 [16]: 572 nM
inhibition [17]: inactive
IC50 (Blood [2]): 26 nM
ED50 (Mus musculus [18]): 2.38 mg/kg
ED50 (Rattus norvegicus [19]): 3.1 mg/kg

Fc1ccc(-c2[nH]cc(C3=CC4CCCCN4CC3)c2-c2ccncc2)cc1 (stereo not drawn)
ED50 (Mus musculus [1]): 2.27 mg/kg
IC50 (Blood [2]): 310 nM
